Among the data in ChEMBL document CHEMBL4725345, “DFG-1 Residue Controls Inhibitor Binding Mode and Affinity, Providing a Basis for Rational Design of Kinase Inhibitor Selectivity” (J Med Chem, 2020) are ΔTm values, retold here.

For orientation: ΔTm means the change in melting temperature against a reference sample.

Assay [1] addresses Bone morphogenetic protein receptor type-1A (Homo sapiens) (UniProt P36894). Description: Binding affinity to BMPR1A (unknown origin) assessed as change in melting temperature at 10 uM incubated for 10 mins using SYPRO orange dye by RT-PCR-based fluorescence assay. The gist of the method: (§1)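 Recombinant kinase domain at 2 μM in 10 mM HEPES pH 7.5, 500 mM NaCl, mixed with 10 μM inhibitor for 10 min at room temperature; SYPRO orange added at 1:1000; temperature-dependent unfolding fluorescence read on a real-time PCR instrument; Tm shift derived by a previously described method.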

Assay [2] addresses TGF-beta receptor type-2 (Homo sapiens) (UniProt P37173). Description: Binding affinity to TGFBR2 (unknown origin) assessed as change in melting temperature at 10 uM incubated for 10 mins using SYPRO orange dye by RT-PCR-based fluorescence assay. Put shortly: as §1
Assay [3] concerns the target Activin receptor type-1 (Homo sapiens) (UniProt Q04771). The assay can be described thus: Binding affinity to ACVR1 (unknown origin) assessed as change in melting temperature at 10 uM incubated for 10 mins using SYPRO orange dye by RT-PCR-based fluorescence assay. Put shortly: as §1
Assay [4] concerns the target BMP-2-inducible protein kinase (Homo sapiens) (UniProt Q9NSY1). Description: Binding affinity to BIKE (unknown origin) assessed as change in melting temperature at 10 uM incubated for 10 mins using SYPRO orange dye by RT-PCR-based fluorescence assay. Put shortly:
as §1

Assay [5] deals with T1, Dual specificity tyrosine-phosphorylation-regulated kinase 2 (Homo sapiens) (UniProt Q92630).
T1 sequence (whole entry): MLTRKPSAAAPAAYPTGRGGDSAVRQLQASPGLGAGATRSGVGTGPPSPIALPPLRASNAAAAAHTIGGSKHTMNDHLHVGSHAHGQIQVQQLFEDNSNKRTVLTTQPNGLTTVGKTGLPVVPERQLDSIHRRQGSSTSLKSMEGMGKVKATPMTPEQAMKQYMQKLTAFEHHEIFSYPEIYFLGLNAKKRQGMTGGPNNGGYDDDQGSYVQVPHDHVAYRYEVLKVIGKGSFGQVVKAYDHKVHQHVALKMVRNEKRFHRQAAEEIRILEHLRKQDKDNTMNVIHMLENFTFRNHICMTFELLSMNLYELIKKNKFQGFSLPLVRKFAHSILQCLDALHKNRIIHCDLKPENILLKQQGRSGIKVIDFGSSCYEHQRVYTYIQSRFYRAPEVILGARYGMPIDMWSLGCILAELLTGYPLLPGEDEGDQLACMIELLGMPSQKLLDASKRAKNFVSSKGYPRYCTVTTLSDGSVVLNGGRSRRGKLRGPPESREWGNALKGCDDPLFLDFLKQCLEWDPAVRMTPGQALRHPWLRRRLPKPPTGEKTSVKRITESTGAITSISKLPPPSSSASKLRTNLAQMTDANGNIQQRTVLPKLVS
Description: Binding affinity to DYRK2 (unknown origin) assessed as change in melting temperature at 10 uM incubated for 10 mins using SYPRO orange dye by RT-PCR-based fluorescence assay. Put shortly:
as §1

The target of assay [6] is Serine/threonine-protein kinase pim-2 (Homo sapiens) (UniProt Q9P1W9). Description: Binding affinity to PIM2 (unknown origin) assessed as change in melting temperature at 10 uM incubated for 10 mins using SYPRO orange dye by RT-PCR-based fluorescence assay. The gist of the method: as §1
Assay [7] concerns the target Myosin light chain kinase family member 4 (Homo sapiens) (UniProt Q86YV6). Description: Binding affinity to SgK085 (unknown origin) assessed as change in melting temperature at 10 uM incubated for 10 mins using SYPRO orange dye by RT-PCR-based fluorescence assay. The gist of the method:
as §1

For assay [8], the species on record is Homo sapiens. Description: Binding affinity to RSK4B (unknown origin) assessed as change in melting temperature at 10 uM incubated for 10 mins using SYPRO orange dye by RT-PCR-based fluorescence assay. The gist of the method:
as §1

Assay [9] concerns the target Activin receptor type-2A (Homo sapiens) (UniProt P27037). The assay can be described thus: Binding affinity to ACTR2 (unknown origin) assessed as change in melting temperature at 10 uM incubated for 10 mins using SYPRO orange dye by RT-PCR-based fluorescence assay.

Some results are limits rather than exact numbers.

Consider `CC(=O)c1cccc(-c2cnc3ccc(NCC4CC4)nn23)c1`, for which the ΔTm in assay [1] was above 6 °C; in assay [2], above 6 °C; in [3], above 6 °C; in [4] it was above 6 °C; in assay [5], above 4 °C; in [6], above 4 °C. In addition, the ΔTm in assay [7] is above 4 °C; in assay [8], above 4 °C; in [9], above 6 °C.
